Measurements taken from ChEMBL document CHEMBL4028911, “Discovery of a Small-Molecule Bromodomain-Containing Protein 4 (BRD4) Inhibitor That Induces AMP-Activated Protein Kinase-Modulated Autophagy-Associated Cell Death in Breast Cancer” (J Med Chem, 2017).
Active and inactive are the calls of the source. No cut-off for these calls is given here.

Experiments:
[1] = biological target: Bromodomain-containing protein 2 (Homo sapiens, UniProt P25440); assay: Inhibition of recombinant human N-terminal GST-tagged BRD2 bromodomain-1 (65 to 187 residues) expressed in Escherichia coli expression system after 120 mins by TR-FRET assay
Method in brief: (§1)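 TR-FRET bromodomain binding. Recombinant BRD domain, BET ligand and test agent in 20 μl assay buffer with 1% DMSO final. Incubated 120 min at room temperature. Blank lacks BET ligand.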

[2] = biological target: T1, Bromodomain-containing protein 4 (Homo sapiens, UniProt O60885); assay: Inhibition of BRD4 in human MDA-MB-231 cells assessed as induction of AMPKalpha phosphorylation at thr172 at 3 uM measured up to 36 hrs by Western blot analysis; assay type: cell-based
Method in brief: (§2)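 MCF-7 (1.5 μM) or MDA-MB-231 (3 μM) cells treated for indicated times. Adherent and floating cells lysed in RIPA with 1 mM PMSF. Equal protein run on 10-15% SDS-PAGE, blotted to PVDF, blocked in milk or BSA, HRP/ECL detection. β-actin loading control.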

[3] = system: MCF7; assay: Induction of autophagy in human MCF7 cells assessed as induction of autophagic vacuoles at 1.5 uM by MDC-based fluorescence microscopy; assay type: functional, cell-based
Method in brief: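 MCF-7 cells treated with 1.5 µM for indicated times. Stained with 0.05 mM monodansylcadaverine and autophagic vacuoles observed by fluorescence microscopy.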

[4] = biological target: T1, Bromodomain-containing protein 4; assay: Inhibition of BRD4 in human MCF7 cells assessed as induction of AMPKalpha phosphorylation at thr172 at 1.5 uM in presence of ATG5 siRNA by Western blot analysis; assay type: cell-based
Method in brief: (§3)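 Cells given 50 nM ATG5 or negative-control siRNA (Lipofectamine RNAiMAX) and used 48 h later, then exposed to 1.5 μM (MCF-7) or 3 μM (MDA-MB-231). p-AMPKα analysed by western blot with β-actin loading control.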

[5] = biological target: T1, Bromodomain-containing protein 4; assay: Inhibition of BRD4 in human MDA-MB-231 cells assessed as reduction in ULK1 protein expression at 3 uM up to 36 hrs by Western blot analysis; assay type: cell-based; method in brief: as §2
[6] = biological target: T1, Bromodomain-containing protein 4; assay: Inhibition of BRD4 in human MDA-MB-231 cells assessed as induction of AMPKalpha phosphorylation at thr172 at 3 uM in presence of ATG5 siRNA by Western blot analysis; assay type: cell-based; method in brief: as §3
[7] = system: MCF-7; assay: Downregulation of HMGB1 expression in human MCF-7 cells at 1.5 uM measured up to 24 hrs by Western blot analysis
[8] = biological target: T1, Bromodomain-containing protein 4; assay: Inhibition of BRD4 in human MCF7 cells assessed as increase in ATG13 phosphorylation at ser318 at 1.5 uM up to 36 hrs by Western blot analysis; assay type: cell-based; method in brief: as §2
[9] = biological target: T1, Bromodomain-containing protein 4; assay: Inhibition of BRD4 in human MDA-MB-231 cells assessed as reduction in FIP200 protein expression at 3 uM up to 36 hrs by Western blot analysis; assay type: cell-based; method in brief: as §2
[10] = biological target: T1, Bromodomain-containing protein 4; assay: Inhibition of BRD4 in human MDA-MB-231 cells assessed as downregulation of AKT phosphorylation at thr308 at 3 uM measured up to 36 hrs by Western blot analysis; assay type: cell-based; method in brief: as §2
[11] = biological target: T1, Bromodomain-containing protein 4; assay: Inhibition of recombinant human BRD4 bromodomain-1 (49 to 170 residues) expressed in Escherichia coli expression system after 120 mins by TR-FRET assay
[12] = system: Mus musculus; assay: In vivo Antiproliferative activity in BALB/c mouse xenografted with human MCF7 cells assessed as increase in LC3 expression at 100 mg/kg, ig administered once a day for 24 days by hematoxylin-staining based immunohistochemistry analysis; assay type: functional, organism-based
Method in brief: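 Xenograft tumors from vehicle and 100 mg/kg groups were formalin-fixed and sectioned. Antigen retrieval by microwaving in EDTA buffer (pH 8.0) or citrate buffer (pH 6.0). […] Percentage of positive staining quantified.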

[13] = system: MDA-MB-231; assay: Induction of autophagy in human MDA-MB-231 cells assessed as increase in LC3-2 expression at 3 uM by Western blot analysis; assay type: functional, cell-based; details: TDE = time-dependent effect
Method in brief: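 MDA-MB-231 cells (DMEM, 10% FBS, 37 °C, 5% CO2) exposed to 3 μM for indicated times. Adherent and floating cells collected, lysed in RIPA with 1 mM PMSF at 4 °C for 1 h. Protein quantified by DC assay, resolved on 10-15% SDS-PAGE, blotted to PVDF, ECL detection.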

[14] = system: MDA-MB-231; assay: Antitumor activity against human MDA-MB-231 cells xenografted in nude BALB/c mouse assessed as reduction in tumor weight at 25 to 100 mg/kg, ig administered once a day for […] measured every 3 days relative to control; assay type: functional, organism-based
Method in brief: (§4)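 Female BALB/c nude mice, 6-8 weeks, 20-22 g, injected subcutaneously with 5×10^6 MCF-7 or MDA-MB-231 cells. At 100 mm³ tumor volume (V = L×W²/2), split into four groups: 25, 50 or 100 mg/kg intragastric once daily for 24 or 27 days, or vehicle. Tumor volume and body weight measured every 3 days; tumors excised and weighed at end. MCF-7 n=7, MDA-MB-231 n=6 per group.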

[15] = biological target: Bromodomain-containing protein 3 (Homo sapiens, UniProt Q15059); assay: Inhibition of recombinant human N-terminal GST-tagged BRD3 bromodomain-1 (29 to 145 residues) expressed in Escherichia coli expression system after 120 mins by TR-FRET assay; method in brief: as §1
[16] = system: MCF7; assay: Antitumor activity against human MCF7 cells xenografted in nude BALB/c mouse assessed as reduction in tumor weight at 25 to 100 mg/kg, ig administered once a day for 24 days measured every 3 days relative to control; assay type: functional, organism-based; method in brief: as §4
[17] = system: MCF7; assay: Downregulation of HMGB1 expression in human MCF7 cells at 1.5 uM measured up to 24 hrs by Western blot analysis; assay type: functional, cell-based
Method in brief: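 MCF-7 (1.5 µM) or MDA-MB-231 (3 µM) cells treated for indicated times. Adherent and floating cells lysed in RIPA with 1 mM PMSF, 4°C for 1 h. Equal protein run on 10-15% SDS-PAGE, transferred to PVDF, blocked with milk or BSA, probed with primary then HRP secondary antibodies, ECL detection; β-actin as loading control.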

[18] = biological target: AMP-activated protein kinase, AMPK (Homo sapiens) (UniProt P54646+O43741+P54619+Q9UGJ0+Q9Y478+Q13131+Q9UGI9); assay: Activation of AMPK (unknown origin) at 1 to 10^6 nM using MBP as substrate after 60 mins in presence of ATP by […] assay
Method in brief: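 ADP-Glo luminescent kinase assay; AMPK or ULK1 enzyme, substrate, ATP and compound diluted in 40 mM Tris pH 7.5, 20 mM MgCl2, 0.1 mg/ml BSA, 50 µM DTT. Enzyme (10 ng) mixed with MBP (0.1 µg/µl)/ATP (10 µM) and compound, 60 min at room temperature. ADP-Glo reagent 40 min, then detection reagent 30 min, luminescence read; signal rises with kinase activity.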

[19] = biological target: T1, Bromodomain-containing protein 4; assay: Inhibition of BRD4 in human MCF7 cells assessed as downregulation of mTOR phosphorylation at ser244 at 1.5 uM measured up to 36 hrs by Western blot analysis; assay type: cell-based; method in brief: as §2

Chain of Bromodomain-containing protein 3 (Q15059 whole entry, the tested form may be a part): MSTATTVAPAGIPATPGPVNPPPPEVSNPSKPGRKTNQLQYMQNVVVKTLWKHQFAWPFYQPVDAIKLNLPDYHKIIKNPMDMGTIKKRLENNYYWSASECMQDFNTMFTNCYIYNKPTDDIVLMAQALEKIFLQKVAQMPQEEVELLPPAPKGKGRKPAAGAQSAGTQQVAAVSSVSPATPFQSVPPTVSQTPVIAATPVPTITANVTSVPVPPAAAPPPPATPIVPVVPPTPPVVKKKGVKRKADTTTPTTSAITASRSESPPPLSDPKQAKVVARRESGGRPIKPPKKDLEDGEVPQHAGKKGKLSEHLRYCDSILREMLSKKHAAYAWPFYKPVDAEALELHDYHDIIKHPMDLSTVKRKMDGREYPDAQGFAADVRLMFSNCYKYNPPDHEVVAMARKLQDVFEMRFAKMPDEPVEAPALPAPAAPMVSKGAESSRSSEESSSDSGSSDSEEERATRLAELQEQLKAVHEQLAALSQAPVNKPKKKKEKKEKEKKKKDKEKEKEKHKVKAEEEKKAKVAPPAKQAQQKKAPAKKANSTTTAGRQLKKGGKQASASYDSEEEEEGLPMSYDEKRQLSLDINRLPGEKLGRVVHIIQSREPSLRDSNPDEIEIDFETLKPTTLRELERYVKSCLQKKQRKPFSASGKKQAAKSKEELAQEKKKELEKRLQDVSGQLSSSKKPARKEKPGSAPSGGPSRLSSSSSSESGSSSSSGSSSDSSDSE
Chain of Bromodomain-containing protein 2 (P25440 whole entry, the tested form may be a part): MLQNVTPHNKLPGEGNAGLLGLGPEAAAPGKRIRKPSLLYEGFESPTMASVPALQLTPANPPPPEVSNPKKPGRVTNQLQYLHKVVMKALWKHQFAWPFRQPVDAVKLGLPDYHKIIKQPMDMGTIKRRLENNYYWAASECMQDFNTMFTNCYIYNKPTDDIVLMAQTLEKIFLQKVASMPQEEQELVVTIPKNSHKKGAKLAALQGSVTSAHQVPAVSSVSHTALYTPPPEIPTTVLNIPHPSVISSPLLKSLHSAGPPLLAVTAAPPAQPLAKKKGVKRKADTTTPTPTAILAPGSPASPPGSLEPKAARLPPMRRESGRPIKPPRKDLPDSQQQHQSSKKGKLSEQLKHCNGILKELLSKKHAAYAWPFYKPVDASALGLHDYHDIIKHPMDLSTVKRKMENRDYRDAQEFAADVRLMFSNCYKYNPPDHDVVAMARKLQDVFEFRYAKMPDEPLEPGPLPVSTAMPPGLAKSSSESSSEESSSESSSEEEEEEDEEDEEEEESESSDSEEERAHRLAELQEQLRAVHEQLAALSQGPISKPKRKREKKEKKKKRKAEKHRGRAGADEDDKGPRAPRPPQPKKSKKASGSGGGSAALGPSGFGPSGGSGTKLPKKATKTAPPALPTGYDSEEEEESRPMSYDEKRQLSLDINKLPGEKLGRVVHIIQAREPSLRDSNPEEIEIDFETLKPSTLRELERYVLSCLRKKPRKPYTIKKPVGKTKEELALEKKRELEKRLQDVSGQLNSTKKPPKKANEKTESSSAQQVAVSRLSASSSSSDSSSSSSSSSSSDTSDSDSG

In the case of Cc1cc(-c2nc3sc4c(c3c(=O)[nH]2)CCN(C)C4)cc(C)c1O, the IC50 [1] is reported as 24.6 µM, the inhibition [2] is reported as “Active” and the Activity [3] is reported as “Active”. The inhibition [4] was “Active”, the inhibition [5] was “Active” and the inhibition [6] was “Active”. For the same compound, the Activity [7] was “Active”, the inhibition [8] was “Active” and the inhibition [9] was “Active”. The inhibition [10] was “Active”, the IC50 [11] was 0.47 µM and the Activity [12] was “Active”. The Activity [13] was “Tde”, the Activity [14] was “Active” and the IC50 [15] was greater than 100 µM. The Activity [16] was “Active”, the Activity [17] was “Active” and the Activity [18] was “inactive”. For the same compound, the inhibition [19] was “Active”.
